In the RNAGym collection of RNA variant scans (doi:10.1002/anie.201605470) one finds self-cleavage data, which are given here for 48 variants.

To fix the notation:
B1: Osa-1-4 twister ribozyme (parent)
chain: CCGCCUAACACUGCCAAUGCCGGUCCCAAGCCCGGAUAAAAGUGGAGGGGGCGG

Variants of B1 are the subject of this series. The series is described as follows: self-cleavage, relative activity (ratio to wild type); higher = more cleavage; co-transcriptional. In a few lines: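 The 48 positions downstream of the cleavage site in a 54-nucleotide Oryza sativa twister ribozyme template were synthesised at 97 % wild-type base and 1 % of each other base. The template was transcribed in vitro at 37 °C for 2 h, with self-cleavage allowed during transcription. Reads with or without upstream sequence after deep sequencing marked cleavage status, and relative activity is fraction cleaved normalised to wild type.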
With CCGCCUAACAGUGCCAAUGCCGGUCCCAAUCCCGGAUAAAAGUGGAGGGGGCGG [C11G G30U], the self-cleavage worked out at 0.02. CCGCCUAACAGUGCCAAUGCCGGUCCCAAACCCGGAUAAAAGUGGAGGGGGCGG [C11G G30A]: the self-cleavage is 0.03. With CCGCCUAACAGUGCCAAUGCCGGUCCCAACCCCGGAUAAAAGUGGAGGGGGCGG [C11G G30C], the self-cleavage amounted to 0.04.

In the case of CCGCCUAACAGUGCCAAUGCCGGUCCCAAGCCCGGAUAAAAGUGGAGGGGGAGG [C11G C52A], the self-cleavage was determined as 0.24.

As for CCGCCUAACAGUGCCAAUGCCGGUCCCAAGCCCGGAUAAAAGUGGAGGGGGUGG [C11G C52U], the self-cleavage was 0.73. For CCGCCUAACAGUGCCAAUGCCGGUCCCAAGCCCGGAUAAAAGUGGAGGGGGGGG [C11G C52G], the self-cleavage turned out to be 0.22. Turning to CCGCCUAACAGUGCCAAUGCCGGUCCCAAGCCAGGAUAAAAGUGGAGGGGGCGG [C11G C33A], the self-cleavage amounted to 0.04. The figure for CCGCCUAACAGUGCCAAUGCCGGUCCCAAGCCGGGAUAAAAGUGGAGGGGGCGG [C11G C33G] is 0.07; for CCGCCUAACAGUGCCAAUGCCGGUCCCAAGCCUGGAUAAAAGUGGAGGGGGCGG [C11G C33U] it is 0.06. Turning to CCGCCUAACAGUGCCAAUGCCGGUCCCAAGCCCGGAUAAAAGUGGAGGGGGCCG [C11G G53C], the self-cleavage was determined as 0.04. The figure for CCGCCUAACAGUGCCAAUGCCGGUCCCAAGCCCGGAUAAAAGUGGAGGGGGCUG [C11G G53U] is 0.07; for CCGCCUAACAGUGCCAAUGCCGGUCCCAAGCCCGGAUAAAAGUGGAGGGGGCAG [C11G G53A] it is 0.17.

In the case of CCGCCUAACAGUGCCAAUGCCGGUCCUAAGCCCGGAUAAAAGUGGAGGGGGCGG [C11G C27U], the self-cleavage is 0.06.

On to CCGCCUAACAGUGCCAAUGCCGGUCCGAAGCCCGGAUAAAAGUGGAGGGGGCGG [C11G C27G], for which the self-cleavage was 0.03. In the case of CCGCCUAACAGUGCCAAUGCCGGUCCAAAGCCCGGAUAAAAGUGGAGGGGGCGG [C11G C27A], the self-cleavage amounted to 0.07. Then CCGCCUAACAGUGCCAAUGCCCGUCCCAAGCCCGGAUAAAAGUGGAGGGGGCGG [C11G G22C], with 0.04. As for CCGCCUAACAGUGCCAAUGCCAGUCCCAAGCCCGGAUAAAAGUGGAGGGGGCGG [C11G G22A], the self-cleavage was 0.07. As to CCGCCUAACAGUGCCAAUGCCUGUCCCAAGCCCGGAUAAAAGUGGAGGGGGCGG [C11G G22U], the self-cleavage stood at 0.03.

For CCGCCUAACAGUGCCAAUGCCGGUCCCAAGCCCCGAUAAAAGUGGAGGGGGCGG [C11G G34C], the self-cleavage stood at 0.05. Regarding CCGCCUAACAGUGCCAAUGCCGGUCCCAAGCCCUGAUAAAAGUGGAGGGGGCGG [C11G G34U], the self-cleavage was 0.04. Regarding CCGCCUAACAGUGCCAAUGCCGGUCCCAAGCCCAGAUAAAAGUGGAGGGGGCGG [C11G G34A], the self-cleavage came out at 0.07. Then CCGCCUAACAGGGCCAAUGCCGGUCCCAAGCCCGGAUAAAAGUGGAGGGGGCGG [C11G U12G], with 0.08; and CCGCCUAACAGCGCCAAUGCCGGUCCCAAGCCCGGAUAAAAGUGGAGGGGGCGG [C11G U12C], with 0.08. Then CCGCCUAACAGAGCCAAUGCCGGUCCCAAGCCCGGAUAAAAGUGGAGGGGGCGG [C11G U12A], with 0.15; and CCGCCUAACAGUGCCAAUGCCGGUCCCAAGCCCGGAUAAAAGUGGAGGAGGCGG [C11G G49A], with 0.05. Then CCGCCUAACAGUGCCAAUGCCGGUCCCAAGCCCGGAUAAAAGUGGAGGCGGCGG [C11G G49C], with 0.03. As to CCGCCUAACAGUGCCAAUGCCGGUCCCAAGCCCGGAUAAAAGUGGAGGUGGCGG [C11G G49U], the self-cleavage turned out to be 0.05. The figure for CCGCCUAACAGUACCAAUGCCGGUCCCAAGCCCGGAUAAAAGUGGAGGGGGCGG [C11G G13A] is 0.06. The figure for CCGCCUAACAGUUCCAAUGCCGGUCCCAAGCCCGGAUAAAAGUGGAGGGGGCGG [C11G G13U] is 0.03; for CCGCCUAACAGUCCCAAUGCCGGUCCCAAGCCCGGAUAAAAGUGGAGGGGGCGG [C11G G13C] it is 0.02. The figure for CCGCCUAACAGUGCCAAUGCCGGUCCCAAGCCCGGAUAAAAGCGGAGGGGGCGG [C11G U43C] is 0.08; for CCGCCUAACAGUGCCAAUGCCGGUCCCAAGCCCGGAUAAAAGAGGAGGGGGCGG [C11G U43A] it is 0.15. Regarding CCGCCUAACAGUGCCAAUGCCGGUCCCAAGCCCGGAUAAAAGGGGAGGGGGCGG [C11G U43G], the self-cleavage was 0.05. Regarding CCGCCUAACAGUGCCAAUGCUGGUCCCAAGCCCGGAUAAAAGUGGAGGGGGCGG [C11G C21U], the self-cleavage is 0.39.

As to CCGCCUAACAGUGCCAAGGCCGGUCCCAAGCCCGGAUAAAAGUGGAGGGGGCGG [C11G U18G], the self-cleavage amounted to 0.54. As for CCGCCUAACAGUGCCAACGCCGGUCCCAAGCCCGGAUAAAAGUGGAGGGGGCGG [C11G U18C], the self-cleavage turned out to be 0.24.

Consider CCGCCUAACAGUGCCAAAGCCGGUCCCAAGCCCGGAUAAAAGUGGAGGGGGCGG [C11G U18A], for which the self-cleavage was determined as 0.52. Consider CCGCCUAACAGUGCCAAUGCCGGUCCCAAGCCCGGAUAAAACUGGAGGGGGCGG [C11G G42C], for which the self-cleavage came out at 0.76. CCGCCUAACAGUGCCAAUGCCGGUCCCAAGCCCGGAUAAAAAUGGAGGGGGCGG [C11G G42A]: the self-cleavage worked out at 0.75. In the case of CCGCCUAACAGUGCCAAUGCCGGUCCCAAGCCCGGAUAAAAUUGGAGGGGGCGG [C11G G42U], the self-cleavage was found to be 0.61.

CCGCCUAACAUUGACAAUGCCGGUCCCAAGCCCGGAUAAAAGUGGAGGGGGCGG [C11U C14A]: the self-cleavage was 0.07. On to CCGCCUAACAUUGUCAAUGCCGGUCCCAAGCCCGGAUAAAAGUGGAGGGGGCGG [C11U C14U], for which the self-cleavage was 0.17. Turning to CCGCCUAACAUUGGCAAUGCCGGUCCCAAGCCCGGAUAAAAGUGGAGGGGGCGG [C11U C14G], the self-cleavage turned out to be 0.09. In the case of CCGCCUAACAGUGCCAAUGCCGCUCCCAAGCCCGGAUAAAAGUGGAGGGGGCGG [C11G G23C], the self-cleavage turned out to be 0.02.

Take CCGCCUAACAGUGCCAAUGCCGUUCCCAAGCCCGGAUAAAAGUGGAGGGGGCGG [C11G G23U]: the self-cleavage is 0.04. Regarding CCGCCUAACAGUGCCAAUGCCGAUCCCAAGCCCGGAUAAAAGUGGAGGGGGCGG [C11G G23A], the self-cleavage came to 0.05. In the case of CCGCCUAACAGUGCCAAUGCCGGUCCCAAGCCCGGAUAAAAGUGGAGGGAGCGG [C11G G50A], the self-cleavage was determined as 0.11. For the variant CCGCCUAACAGUGCCAAUGCCGGUCCCAAGCCCGGAUAAAAGUGGAGGGCGCGG [C11G G50C], the self-cleavage was 0.15.
